{
  "source": "paper PMC4074512",
  "about": "(European journal of pharmacology, 2014)",
  "key": {"Caco-2 monolayers": {"system": "Caco-2 monolayers", "details": "pH from 5.5 to 7.4, ref Zhang et al., 2013; cited from earlier work"}, "[1]": {"assay": "Bidirectional flux of EFdA in Caco-2 cell monolayers", "type": "in vitro ADME", "details": "human, Caco-2, pH 7.4", "method_in_brief": "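Caco-2 cells seeded at 2.0 × 10^5 per polycarbonate insert (1.12 cm2, 0.4 μm) and differentiated 21 days. Monolayers were washed and pre-incubated 20 min at 37°C in HBSS, then TEER was read. Donor (apical or basolateral) held 25, 100 or 400 μM compound in HBSS/25 mM HEPES pH 7.4; 2 h at 37°C with shaking, sampled 0–120 min. HPLC-UV at 260 nm. Papp = (dQ/dt)/(A×C0); efflux ratio = Papp(b-a)/Papp(a-b); n = 3.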"}, "[2]": {"system": "human ectocervical tissues", "details": "three separate human ectocervical tissues; ref Zhang et al., 2013; cited from earlier work"}, "MDCKII monolayers": {"system": "MDCKII monolayers", "type": "in vitro ADME, Canine", "details": "MDCKII monolayers; for Efflux ratio after EDTA treatment compared to non-EDTA treatment groups: all test groups; for Papp (a–b) / Papp (b-a): without EDTA treatment", "method_in_brief": "(§1)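 MDCKII cells seeded at 2.0 × 10^5 per polycarbonate insert (1.12 cm2, 0.4 μm) and grown 7 days; monolayers used only if TEER > 200 Ωcm2. Flux run in both directions per the Caco-2 protocol: HBSS/25 mM HEPES pH 7.4, 37°C, 2 h, serial sampling. Optional pretreatment: 5 μM EDTA in Ca/Mg-free HBSS, both sides, 5 min at 37°C, then washed. Compound by HPLC-UV, lucifer yellow by fluorescence (485/535 nm); n = 3.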"}, "[3]": {"type": "in vitro ADME, Canine", "details": "dog, MDCK", "method_in_brief": "as §1"}, "ABCB1 transporter (PGP1)": {"molecular_target": "ABCB1 transporter (PGP1) (Homo sapiens, UniProt P08183)", "sequence (P08183 whole entry)": "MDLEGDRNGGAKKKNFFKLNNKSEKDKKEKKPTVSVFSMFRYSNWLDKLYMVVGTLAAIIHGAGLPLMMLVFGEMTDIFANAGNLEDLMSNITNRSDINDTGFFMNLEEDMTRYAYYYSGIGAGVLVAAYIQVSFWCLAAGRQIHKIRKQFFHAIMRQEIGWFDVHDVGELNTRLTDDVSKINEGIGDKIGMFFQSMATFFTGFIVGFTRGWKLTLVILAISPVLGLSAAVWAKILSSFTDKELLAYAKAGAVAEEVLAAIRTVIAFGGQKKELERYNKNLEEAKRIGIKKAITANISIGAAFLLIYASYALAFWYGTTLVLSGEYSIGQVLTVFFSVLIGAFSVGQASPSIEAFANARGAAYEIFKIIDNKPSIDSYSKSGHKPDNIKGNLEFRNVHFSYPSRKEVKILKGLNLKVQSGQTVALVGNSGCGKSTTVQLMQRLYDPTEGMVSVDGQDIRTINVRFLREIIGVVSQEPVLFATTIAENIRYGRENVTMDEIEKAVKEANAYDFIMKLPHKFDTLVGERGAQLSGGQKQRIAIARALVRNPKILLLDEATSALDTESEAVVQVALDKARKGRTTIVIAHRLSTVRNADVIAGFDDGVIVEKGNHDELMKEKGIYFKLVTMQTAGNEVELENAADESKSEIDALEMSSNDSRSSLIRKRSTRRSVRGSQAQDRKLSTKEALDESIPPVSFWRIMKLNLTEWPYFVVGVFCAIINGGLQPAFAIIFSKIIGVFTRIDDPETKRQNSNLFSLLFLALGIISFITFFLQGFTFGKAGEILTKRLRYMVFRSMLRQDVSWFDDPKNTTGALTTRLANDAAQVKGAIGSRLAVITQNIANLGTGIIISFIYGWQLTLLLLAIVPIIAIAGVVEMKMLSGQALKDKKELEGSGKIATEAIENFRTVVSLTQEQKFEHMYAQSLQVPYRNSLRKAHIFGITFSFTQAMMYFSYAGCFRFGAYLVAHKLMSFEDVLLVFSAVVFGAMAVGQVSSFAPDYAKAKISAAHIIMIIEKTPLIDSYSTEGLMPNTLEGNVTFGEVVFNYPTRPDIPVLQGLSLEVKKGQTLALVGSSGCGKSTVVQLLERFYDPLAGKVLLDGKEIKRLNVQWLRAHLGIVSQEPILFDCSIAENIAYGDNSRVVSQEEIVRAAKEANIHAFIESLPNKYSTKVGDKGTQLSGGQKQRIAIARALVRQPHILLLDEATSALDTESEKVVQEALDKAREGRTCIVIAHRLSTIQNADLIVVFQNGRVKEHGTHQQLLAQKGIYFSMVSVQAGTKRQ", "type": "cell-based", "details": "PGP1 overexpressing MDCKII cells, even at 200 μM"}, "[4]": {"details": "ref Zhang et al., 2013; cited from earlier work"}, "[5]": {"details": "ref Zhang et al., 2013, cited from earlier work"}, "MDCKII cells [6]": {"system": "MDCKII cells", "assay": "Calcein-AM uptake assay in MDCKII cells", "type": "cell-based, Canine", "details": "MDCKII cells without PGP1 expression, calcein-AM 1 μM"}, "[7]": {"system": "PGP1 overexpressing MDCKII cells", "assay": "In vitro cytotoxicity, MTT assay, PGP1 overexpressing MDCKII cells", "type": "cell-based, Canine", "details": "48 h, n = 8, mean ± SD", "method_in_brief": "(§2)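 Parental and PGP1-overexpressing MDCKII cells seeded at 5 × 10^3 per well, incubated 24 h at 37°C/5% CO2, then exposed 48 h to serial concentrations of DMSO-dissolved compound (DMSO ≤1% v/v). MTT (5 mg/ml solution) was added for 4 h at 37°C, formazan dissolved in DMSO, absorbance read at 595 nm; IC50 derived; mean ± SD.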"}, "MDCKII cells [8]": {"system": "MDCKII cells", "assay": "In vitro cytotoxicity, MTT assay, MDCKII cells", "type": "cell-based, Canine", "details": "48 h, n = 8, mean ± SD", "method_in_brief": "as §2"}},
  "note": "Read-outs that look alike come from different tables or passages of the source.",
  "data": [
    {"compound": "C#C[C@]1(CO)O[C@@H](n2cnc3c(N)nc(F)nc32)C[C@@H]1O", "note": "[EFdA, 4′-ethynyl-2-fluoro-2′-deoxyadenosine]", "values": [
      {"measurement": "pH dependence of transport", "setting": "Caco-2 monolayers", "result": "independent of pH"},
      {"measurement": "efflux ratio at 2 h", "setting": "[1]", "result": "> 2"},
      {"measurement": "efflux ratio at 2 h, 100 μM", "setting": "[1]", "result": 5.7},
      {"measurement": "efflux ratio at 2 h, 400 μM", "setting": "[1]", "result": 2.5},
      {"measurement": "Papp", "setting": "[2]", "result": "< 1", "unit": "×10⁻⁶ cm/s"},
      {"measurement": "Efflux ratio after EDTA treatment compared to non-EDTA treatment groups", "setting": "MDCKII monolayers", "result": "higher"},
      {"measurement": "Papp A→B", "setting": "[3]", "result": "< 1", "unit": "×10⁻⁶ cm/s"},
      {"measurement": "efflux ratio", "setting": "[3]", "result": "~1"},
      {"measurement": "PGP1 inhibitory effect", "setting": "ABCB1 transporter (PGP1)", "result": "lack of observed PGP1 inhibitory effect"},
      {"measurement": "Log Po/w", "setting": "[4]", "result": "−1.2"},
      {"measurement": "Change in solubility", "setting": "[5]; pH from 6 to 9", "result": "no obvious change"},
      {"measurement": "Solubility in water", "setting": "[5]", "result": 1000, "unit": "µg/mL"}
    ]},
    {"compound": "C=C[C@H]1C[N@@]2CC[C@H]1C[C@@H]2[C@@H](O)c1ccnc2ccc(OC)cc12", "note": "[Quinidine]", "values": [
      {"measurement": "PGP1 inhibitory response (calcein fluorescence)", "setting": "MDCKII cells [6]", "result": "no obvious PGP1 inhibitory response"}
    ]},
    {"compound": "Ivermectin", "values": [
      {"measurement": "IC50", "setting": "[7]", "result": "12.2 ± 0.87", "unit": "µM"},
      {"measurement": "PGP1 inhibitory response (calcein fluorescence)", "setting": "MDCKII cells [6]", "result": "no obvious PGP1 inhibitory response"},
      {"measurement": "IC50", "setting": "MDCKII cells [8]", "result": "20 ± 2.91", "unit": "µM"}
    ]},
    {"compound": "Lucifer yellow [LY]", "values": [
      {"measurement": "Efflux ratio after EDTA treatment compared to non-EDTA treatment groups", "setting": "MDCKII monolayers", "result": "higher"},
      {"measurement": "Papp (a–b)", "setting": "MDCKII monolayers; 25 μM", "result": "3.76 ± 0.12 × 10^−7cm/s"},
      {"measurement": "Papp (b-a)", "setting": "MDCKII monolayers; 25 μM", "result": "4.14 ± 0.40 × 10^−7cm/s"},
      {"measurement": "Papp (a–b)", "setting": "MDCKII monolayers; 100 μM", "result": "1.70 ± 0.06 × 10^−7cm/s"},
      {"measurement": "Papp (b-a)", "setting": "MDCKII monolayers; 100 μM", "result": "2.05 ± 0.12 × 10^−7cm/s"},
      {"measurement": "Papp (a–b)", "setting": "MDCKII monolayers; 400 μM", "result": "1.77 ± 0.31 × 10^−7cm/s"},
      {"measurement": "Papp (b-a)", "setting": "MDCKII monolayers; 400 μM", "result": "2.07 ± 0.46 × 10^−7cm/s"}
    ]}
  ]
}
